From ChEMBL document CHEMBL1629705, “PSI-7851, a pronucleotide of beta-D-2'-deoxy-2'-fluoro-2'-C-methyluridine monophosphate, is a potent and pan-genotype inhibitor of hepatitis C virus replication” (Antimicrob Agents Chemother, 2010) come the findings set out here.

The test system of data set [1] is Hepatitis C virus. The data set is described as follows: Antiviral activity against Hepatitis C virus H77. It counts as functional, organism-based, Hepacivirus hominis. The conditions noted are these: genotype 1a H77.
Data set [2] in a line: Cytotoxicity against human CEM cells assessed as effect on cellular GAPDH RNA level after 8 days by quantitative real-time PCR. It is filed as cell-based. The note with it: CEM (CCRF-CEM) cells. (In general: Quantitative PCR measures a nucleic acid by following its amplification.)
In the next data set the test system is CCRF-CEM. The data set is described as follows: Cytotoxicity against human CEM cells assessed as effect on ribosome RNA gene level at up to 100 uM after 14 days by quantitative real-time PCR assay. It is filed as cell-based. The conditions noted are these: 336 h. An outline of the steps:
(§1)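 HepG2 or CEM cells incubated 14 days with compound up to 100 μM, ddC as control. Medium and compound replenished on days 7 and 11. Mitochondrial COXII gene and nuclear rDNA measured by multiplex quantitative RT-PCR.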

Data set [3] relates to Hepatitis C virus. Description: Antiviral activity against Hepatitis C virus harboring wild-type NS5B infected in human HuH7 cells by luciferase-based replicon assay. It is filed as functional, Hepacivirus hominis. The note with it: Huh-7.
Data set [4] in a line: Cytotoxicity against human myeloid progenitor cells after 14 to 16 days by colony formation assay. It is filed as cell-based. An outline of the steps: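 Normal human bone marrow erythroid and myeloid progenitors, 2 × 10^4 cells per culture in methylcellulose with rh-SCF 50 ng/ml, rh-IL-3 10 ng/ml, rh-GM-CSF 10 ng/ml and rh-EPO 3 U/ml. Compound up to 50 μM, DMSO control 0.1%, 14–16 days.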

Data set [5] has as its system Hepatitis C virus. The data set is described as follows: Antiviral activity against Hepatitis C virus H77 harboring Htat protein assessed as viral RNA level by quantitative real-time PCR. It is filed as functional, organism-based, Hepacivirus hominis. The note with it: genotype 1a H77.
The subject of data set [6] is Hepatitis C virus. The data set is described as follows: Antiviral activity against Hepatitis C virus Con1 infected in human lunet cells assessed as inhibition of viral RNA replication after 4 days by luciferase reporter gene assay. It counts as functional, organism-based, Hepacivirus hominis. The note with it: 96 h. The gist of the method: (§2)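 Genotype 1b Con1 subgenomic replicon cells (ET-lunet, 3,000 cells/well, firefly luciferase ET replicon; clone A, 1,500 cells/well) incubated 4 days with serially diluted compound. Replication read by luciferase luminescence and/or real-time RT-PCR.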
A general note: In a reporter assay the amount or activity of a reporter protein is the signal.

In the next data set the test system is Yellow fever virus. The data set is described as follows: Antiviral activity against Yellow fever virus 17D by neutral red assay. It is filed as functional.
In data set [7] the test system is Hepatitis C virus. The data set is described as follows: Antiviral activity against Hepatitis C virus isolate Con1 infected in human HuH-7 cells assessed as inhibition of viral RNA replication after 4 days by luciferase reporter gene assay. It is filed as functional, Hepacivirus hominis. The conditions noted are these: Con1, Huh-7, 96 h. An outline of the steps: as §2

A further data set relates to HepG2. The data set is described as follows: Cytotoxicity against human HepG2 cells assessed as effect on ribosome RNA gene level at up to 100 uM after 14 days by quantitative real-time PCR assay. It counts as cell-based. The note with it: hepg2, 336 h. The gist of the method: as §1
Data set [8] can be described thus: Cytotoxicity against human BxPC3 cells assessed as effect on cellular GAPDH RNA level after 8 days by quantitative real-time PCR. It is filed as cell-based, BXPC-3.
Data set [9] concerns Hepatitis C virus. The data set is described as follows: Antiviral activity against Hepatitis C virus genotype 1b harboring Ntat protein assessed as viral RNA level by quantitative real-time PCR. It counts as functional, organism-based, Hepacivirus hominis.
The subject of data set [10] is Influenza A virus. The data set is described as follows: Antiviral activity against Influenza A virus (A/Brisbane/59/2007 (H1N1)) infected in HFF by neutral red assay. It counts as functional, organism-based.
A further data set has as its system West Nile virus. Description: Antiviral activity against West Nile virus New York by neutral red assay. It counts as functional, organism-based.
Data set [11] is described as follows: Cytotoxicity against human HepG2 cells assessed as effect on cellular GAPDH RNA level after 8 days by quantitative real-time PCR. It counts as cell-based.
The test system of data set [12] is Hepatitis C virus. Description: Antiviral activity against Hepatitis C virus harboring NS5B polymerase S282T mutant gene infected in human HuH7 cells by luciferase-based replicon assay. It counts as functional, Hepacivirus hominis. The note with it: Huh-7. On the technique in general: A replicon is a self-replicating genome or part of one, used to study replication in cells.

Data set [13] can be described thus: Cytotoxicity against human HepG2 cells. It is filed as cell-based. An outline of the steps:
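Cells treated 8 days with compound serially diluted from 100 μM in DMSO-containing medium, gemcitabine (1 μM) or DMSO control. Viability by MTS-type tetrazolium assay, absorbance at 490 nm with medium-only blanks. Value derived by comparison with DMSO control wells.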

Data set [14] relates to Influenza A virus. Description: Antiviral activity against Influenza A virus (A/Viet Nam/1203/2004(H5N1)) infected in HFF by neutral red assay. It is filed as functional, organism-based.
Data set [15] concerns the target DNA-directed RNA polymerase II subunit RPB1 (Homo sapiens, UniProt P24928). Description: Inhibition of human RNA polymerase 2 assessed as synthesis of RNA products at 500 uM. The gist of the method:
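In vitro transcription by HeLa nuclear extract from CMV immediate-early promoter DNA. Mix: 400 μM ATP, CTP and UTP, 16 μM GTP, [α-32P]GTP, 3 mM MgCl2, in 20 mM HEPES pH 7.9 buffer with KCl, EDTA, DTT and glycerol. Inhibitor up to 1 mM. 30°C for 60 min. RNA purified, run on 6% sequencing gel and quantified by phosphorimager.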

The test system of data set [16] is Hepatitis C virus. The data set is described as follows: Inhibition of Hepatitis C virus Con1 recombinant NS5B polymerase after 30 mins by phosphor imaging. The note with it: Con1, 0.5 h. On the set-up: species or system Hepacivirus hominis. The gist of the method: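 C-terminal Δ21-truncated NS5B: 1b Con1 and 2a JFH-1 expressed in E. coli; 3a and 4a cloned from patient serum. Mix: 1 μM each NTP, [α-32P]UTP, 20 ng/μl genotype 1b(−) IRES RNA template, 40 ng/μl enzyme, 1 mM MgCl2, 0.75 mM MnCl2, 2 mM DTT, 50 mM HEPES pH 7.5. Run at 27°C: 30 min (1b, 2a) or 3 h (3a, 4a). EDTA quench, products on membrane read by phosphorimager. Duplicates; IC50 calculated.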

SMILES strings stand for the structures.

Broadly, the EC50 is the concentration needed to bring the measured effect to its halfway point. One may read the EC90 as the point of the concentration-response curve where the effect stands at 90%. As usually defined, the CC50 is the concentration that lowers cell viability or growth by half. The term inhibition denotes the change of the read-out against control, counted positive when it falls. The term IC50 denotes the point on the concentration scale where inhibition reaches its midpoint.

In the case of `CC(C)OC(=O)[C@H](C)NP(=O)(OC[C@H]1O[C@@H](n2ccc(=O)[nH]c2=O)[C@](C)(F)[C@@H]1O)Oc1ccccc1` (some centres undefined), the EC50 was 190 nM with Hepatitis C virus [1]; 430 nM in the data set on Hepatitis C virus [5]; 1340 nM in the data set on Hepatitis C virus [6]; over 100000 nM in the data set on Yellow fever virus; 93 nM with Hepatitis C virus [9]; over 100000 nM in the data set on Influenza A virus [10]. For the same compound, the half-maximal effective concentration (EC50) in the data set on West Nile virus and in the data set on Influenza A virus [14] was over 100000 nM each time. Further, the EC90 turned out to be 340 nM in the data set on Hepatitis C virus [1]; 450 nM in the data set with Hepatitis C virus [3]; 1220 nM in the data set with Hepatitis C virus [5]; 3810 nM in the data set with Hepatitis C virus [6]; 4320 nM in the data set on Hepatitis C virus [7]; 750 nM with Hepatitis C virus [9]. The concentration for an effect of 90% (EC90) in the data set with Hepatitis C virus [12] stood at 7400 nM. In addition, the CC50 at 192 h in data set [2], in [8] and in data set [11] was over 100000 nM each time. In addition, the Activity entry in the data set on CCRF-CEM and in the data set on HepG2 was “Non-toxic” in each case. The CC50 in data set [4] is over 50000 nM. The same compound gave a CC90 in data set [13] of 12800 nM.

Take `C[C@@]1(F)[C@H](O)[C@@H](COP(=O)(O)OP(=O)(O)OP(=O)(O)O)O[C@H]1n1ccc(=O)[nH]c1=O` [GS-461203]: the inhibition in data set [15] stood at 85%. Besides, the IC50 in the data set on Hepatitis C virus [16] amounted to 1600 nM.
